Results from ChEMBL document CHEMBL1165909, “Analgesic, anti-pyretic and DNA cleavage studies of novel pyrimidine derivatives of coumarin moiety” (Eur J Med Chem, 2010).
The source made the active and inactive calls. The calls are words filed in the database; no cut-off is given here.

Assays:
Rattus norvegicus [1] = assay: Antipyretic activity against brewer's yeast-induced hyperthermia in albino Wistar rat assessed as change in rectal temperature at 300 mg/kg, po after 5 hrs (reference value: 34.36 +/- 0.14 degC); type: functional
Rattus norvegicus [2] = assay: Antipyretic activity against brewer's yeast-induced hyperthermia in albino Wistar rat assessed as change in rectal temperature at 300 mg/kg, po after 3 hrs (reference value: 32.80 +/- 0.09 degC); type: functional
Rattus norvegicus [3] = assay: Antipyretic activity against brewer's yeast-induced hyperthermia in albino Wistar rat assessed as change in rectal temperature at 300 mg/kg, po after 1 hr (reference value: 33.78 +/- 0.18 degC); type: functional
Rattus norvegicus [4] = assay: Antipyretic activity against brewer's yeast-induced hyperthermia in albino Wistar rat assessed as change in rectal temperature at 300 mg/kg, po after 6 hrs (reference value: 33.44 +/- 0.18 degC); type: functional
Rattus norvegicus [5] = assay: Antipyretic activity against brewer's yeast-induced hyperthermia in albino Wistar rat assessed as change in rectal temperature at 100 mg/kg, po after 3 hrs (reference value: 32.80 +/- 0.09 degC); type: functional
Rattus norvegicus [6] = assay: Acute toxicity in albino Wistar rat assessed as stomach ulcerhaemorrhagic spots at up to 3 g/kg, po after 24 hrs; type: organism-based; settings: in vivo, 3000 mg/kg
Method in brief: (§1)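 Albino rats of either sex, groups of six, dosed from 100 up to 3000 mg kg^-1 body weight. Watched continuously for 8 h for signs such as altered motor activity, ataxia, tremors, convulsions, sedation and lacrimation. Killed at 24 h; stomach, intestine and liver inspected under magnifying lenses for ulcer-haemorrhagic spots.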

Rattus norvegicus [7] = assay: Analgesic activity in albino Wistar rat assessed as reaction time required for tail flicking at 25 mg/kg, po after 60 mins by tail-flick method (reference value: 4 +/- 0.360 sec); type: functional
Rattus norvegicus [8] = assay: Acute toxicity in albino Wistar rat assessed as ulceration at up to 3 g/kg, po after 24 hrs; type: organism-based; settings: in vivo, 3000 mg/kg; method in brief: as §1
Rattus norvegicus [9] = assay: Acute toxicity in albino Wistar rat assessed as intestine ulcerhaemorrhagic spots at up to 3 g/kg, po after 24 hrs; type: organism-based; settings: in vivo, 3000 mg/kg; method in brief: as §1
Rattus norvegicus [10] = assay: Analgesic activity in albino Wistar rat assessed as reaction time required for tail flicking at 25 mg/kg, po after 30 mins by tail-flick method (reference value: 3.97 +/- 0.287 sec); type: functional
Rattus norvegicus [11] = assay: Analgesic activity in albino Wistar rat assessed as reaction time required for tail flicking at 25 mg/kg, po after 90 mins by tail-flick method (reference value: 3.87 +/- 0.355 sec); type: functional
Nucleic Acid = assay: Induction of Escherichia coli DNA cleavage at 25 mg after 24 hrs by agarose gel electrophoresis method; type: nucleic-acid assay
Method in brief: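 E. coli grown in nutrient broth 24 h at 37 °C. Genomic DNA isolated by SDS lysis, phenol (55 °C, 10 min), chloroform:isoamyl alcohol extraction and ethanol precipitation, dissolved in TAE. Compounds at 1 mg/ml in DMF added to DNA, incubated 2 h at 37 °C. Run on agarose gel at 50 V about 30 min, stained with ethidium bromide, bands compared with DNA marker.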

Rattus norvegicus [12] = assay: Antipyretic activity against brewer's yeast-induced hyperthermia in albino Wistar rat assessed as change in rectal temperature at 100 mg/kg, po after 1 hr (reference value: 33.78 +/- 0.18 degC); type: functional
Rattus norvegicus [13] = assay: Acute toxicity in albino Wistar rat assessed as sedation at up to 3 g/kg, po after 24 hrs; type: organism-based; settings: in vivo, 3000 mg/kg; method in brief: as §1
Rattus norvegicus [14] = assay: Acute toxicity in albino Wistar rat assessed as mortality at up to 3 g/kg, po after 24 hrs; type: organism-based; settings: in vivo, 3000 mg/kg; method in brief: as §1
Rattus norvegicus [15] = assay: Acute toxicity in albino Wistar rat assessed as tremors at up to 3 g/kg, po after 24 hrs; type: organism-based; settings: in vivo, 3000 mg/kg; method in brief: as §1
Rattus norvegicus [16] = assay: Antipyretic activity against brewer's yeast-induced hyperthermia in albino Wistar rat assessed as change in rectal temperature at 100 mg/kg, po after 5 hrs (reference value: 34.36 +/- 0.14 degC); type: functional
Rattus norvegicus [17] = assay: Acute toxicity in albino Wistar rat assessed as haemorrhagic spots at up to 3 g/kg, po after 24 hrs; type: organism-based; settings: in vivo, 3000 mg/kg; method in brief: as §1
Rattus norvegicus [18] = assay: Acute toxicity in albino Wistar rat assessed as convulsion at up to 3 g/kg, po after 24 hrs; type: organism-based; settings: in vivo, 3000 mg/kg; method in brief: as §1
Rattus norvegicus [19] = assay: Antipyretic activity against brewer's yeast-induced hyperthermia in albino Wistar rat assessed as change in rectal temperature at 100 mg/kg, po after 6 hrs (reference value: 33.44 +/- 0.18 degC); type: functional

CC(=O)Oc1ccccc1C(=O)O [ASPIRIN] showed a T (Rattus norvegicus [1]) of 32.3 °C, a T (Rattus norvegicus [2]) of 32 °C and a T (Rattus norvegicus [3]) of 32.82 °C. For the same molecule, the T (Rattus norvegicus [4]) was 32.38 °C.

O=c1cc(COc2ccc(-c3cc(-c4ccccc4)nc(S)n3)cc2)c2ccc3ccccc3c2o1 was tested, and the T (Rattus norvegicus [5]) was 32 °C, the Activity (Rattus norvegicus [6]) was “Non-toxic” and the Time (Rattus norvegicus [7]) was 5.25 s. The Activity (Rattus norvegicus [8]) was “Non-toxic”, the Activity (Rattus norvegicus [9]) was “Non-toxic” and the Time (Rattus norvegicus [10]) was 4.52 s. For the same molecule, the Time (Rattus norvegicus [11]) was 6.25 s, the Activity (Nucleic Acid) was “Active” and the T (Rattus norvegicus [12]) was 33.01 °C. The Activity (Rattus norvegicus [13]) was “Non-toxic”, the Activity (Rattus norvegicus [14]) was “Non-toxic” and the Activity (Rattus norvegicus [15]) was “Non-toxic”. The T (Rattus norvegicus [16]) was 33.09 °C, the Activity (Rattus norvegicus [17]) was “Non-toxic” and the Activity (Rattus norvegicus [18]) was “Non-toxic”. It also gave a T (Rattus norvegicus [19]) of 32.5 °C.

For Cc1ccc2oc(=O)cc(COc3ccc(-c4cc(-c5ccccc5)nc(O)n4)cc3)c2c1, the T (Rattus norvegicus [5]) was 32.31 °C, the Activity (Rattus norvegicus [6]) was “Non-toxic” and the Time (Rattus norvegicus [7]) was 5.46 s. The Activity (Rattus norvegicus [8]) was “Non-toxic”, the Activity (Rattus norvegicus [9]) was “Non-toxic” and the Time (Rattus norvegicus [10]) was 4.48 s. For the same molecule, the Time (Rattus norvegicus [11]) was 6.2 s, the Activity (Nucleic Acid) was “Active” and the T (Rattus norvegicus [12]) was 33.18 °C. The Activity (Rattus norvegicus [13]) was “Non-toxic”, the Activity (Rattus norvegicus [14]) was “Non-toxic” and the Activity (Rattus norvegicus [15]) was “Non-toxic”. The T (Rattus norvegicus [16]) was 33.12 °C, the Activity (Rattus norvegicus [17]) was “Non-toxic” and the Activity (Rattus norvegicus [18]) was “Non-toxic”. For the same molecule, the T (Rattus norvegicus [19]) was 32.97 °C.

In the case of O=c1cc(COc2ccc(-c3cc(-c4ccccc4)nc(O)n3)cc2)c2ccc3ccccc3c2o1, the T (Rattus norvegicus [5]) is reported as 32.68 °C, the Activity (Rattus norvegicus [6]) is reported as “Non-toxic” and the Time (Rattus norvegicus [7]) is reported as 6.25 s. The Activity (Rattus norvegicus [8]) was “Non-toxic”, the Activity (Rattus norvegicus [9]) was “Non-toxic” and the Time (Rattus norvegicus [10]) was 4.75 s. For the same molecule, the Time (Rattus norvegicus [11]) was 7.25 s, the Activity (Nucleic Acid) was “Active” and the T (Rattus norvegicus [12]) was 32.25 °C. The Activity (Rattus norvegicus [13]) was “Non-toxic”, the Activity (Rattus norvegicus [14]) was “Non-toxic” and the Activity (Rattus norvegicus [15]) was “Non-toxic”. The T (Rattus norvegicus [16]) was 33.44 °C, the Activity (Rattus norvegicus [17]) was “Non-toxic” and the Activity (Rattus norvegicus [18]) was “Non-toxic”. It also gave a T (Rattus norvegicus [19]) of 32.74 °C.
